This series relates to MS2 coat protein. In words: apparent Kd, MS2 coat protein; higher = weaker binding; RNA-MaP array; FMN 200 µM where present. A digest of the protocol:
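Stalled E. coli RNA polymerase transcribed the designs on Illumina sequencing-chip clusters. SNAP-549-labelled MS2 coat protein was titrated from 0.7 or 1.5 nM, doubling to 3 µM, without and then with constant ligand, in 100 mM Tris-HCl pH 7.5, 80 mM KCl, 4 mM MgCl2, BSA, DTT, yeast tRNA and Tween-20. Per-cluster binding curves were fitted to green signal normalised to red-channel RNA signal and control-cluster median Fmax. The apparent Kd is the median of the filtered fits.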

Where [1] appears, read: designed as: ON switch for flavin mononucleotide, no ligand.
The mark [2] stands for this setting: ligand present: flavin mononucleotide, designed as: ON switch for flavin mononucleotide.
Where [3] appears, read: designed as: OFF switch for flavin mononucleotide, no ligand.
The mark [4] stands for this setting: ligand present: flavin mononucleotide, designed as: OFF switch for flavin mononucleotide.

Take “CUGAGGAAGAGAGAGGAUAUCCAAAGGAAAACAUGAGGAUCACCCAUGUAAAAGGUAGGAAAUUGGGAGAAGGCUCAAGAGAGAG”: the apparent Kd (commonly the concentration giving half-maximal binding under the conditions of the assay) worked out at 43.6 nM under setting [1] and 38.5 nM under setting [2].

With “AGCUACGUUUCGUAGCAGCUAGGUGAGGAUAUCCUUUUACAUGAGGAUCACCCAUGUUAGCCAUGGGAGAAGGCGCCUAGAAAG”, the “apparent Kd” value runs as follows: under setting [1], 498 nM; under setting [2], 37.7 nM.

For the sequence “AAGAAACAUGAGGAUCACCCAUGUGAUAAUAUGGGAGGAUAUACAAAGACGAAAGUCGAAGUAGAAGGCCUAUGAA”, the “apparent Kd” value is 52.3 nM under setting [1] and 43.2 nM under setting [2].

With “AUUGUAUGGAAAGGAUAUAGAAUAUUAUUUUAACAUGAGGAUCACCCAUGUAACCUUAUGUGUAGCUAGAAGGUUCGUUUGUUA”, the “apparent Kd” value was 88.2 nM under setting [3] and 97.8 nM under setting [4].

Turning to “GCACUGGAUGUAGGAUAUCAGGACGAUAAGUCCUGAGAAGGACAUGAGGAUCACCCAUGUCUAAUAAACCAGUGCUAUAAUAUA”, the “apparent Kd” value runs as follows: under setting [3], 14.4 nM; under setting [4], 18.9 nM.

Take “CGACACCACACAGGAUAUGCUGGACUUUGUCCAGCAGAAGGGUGUAAACAUGAGGAUCACCCAUGUAUGGUGUCGAAAUUUAAU”: the “apparent Kd” value under setting [1] turned out to be 382 nM and the “apparent Kd” value under setting [2] is 21.1 nM.

For the sequence “ACCGGGUGUCACGUAUUACCGACAUGAGGAUCACCCAUGUAGGAGGAUAUGCAGACCGAAAUAAAGCAGAAGGCCUACGUUCUC”, the “apparent Kd” value turned out to be 10.6 nM under setting [3] and 46.6 nM under setting [4].

Consider “GUCAGCUCGUUAGGAUAUACAACACUGCUUCGGCAGUGUAUUAAGAUCACAUGAGGAUCACCCAUGUAGAAGGCACGAGCUGAU”, for which the “apparent Kd” value worked out at 8.16 nM under setting [3] and 29.5 nM under setting [4].

On to “UUCGUGCAGCUUUGCUGUACGCGUACAUGAGGAUCACCCAUGUAGGAUAUGGUAGGCAAAGCUUACUAGAAGGAUAUAGUGAUU”, for which the “apparent Kd” value was found to be 9.34 nM under setting [3] and 9.4 nM under setting [4].

“UGAGUAGCGUAACAACGCACAUGAGGAUCACCCAUGUCUACACAGGAUAUGCGACGCUCCAGUUAGCAGAAGGGUGAACUCAAA”: the “apparent Kd” value under setting [1] turned out to be 78.7 nM and the “apparent Kd” value under setting [2] was 138 nM.

Take “GCAAAGCCUGACAUGAGGAUCACCCAUGUUAGAUUGUUAUGUCAGGAUAUUGUCUAGCAACUAGACAAGAAGGGAUGCUUUGCU”: the “apparent Kd” value was 369 nM under setting [1] and 27.6 nM under setting [2].

As for “GUCUUUUUACAGAAGGUGUUUAACAUGAGGAUCACCCAUGUACAAAAGGUUAAAUUUGAUAAUAACAAGGAUAUGUACUAAUCA”, the “apparent Kd” value reads like this: under setting [1], 292 nM; under setting [2], 184 nM.

Regarding “UAUAGGCUAGGAUAUACAACACUUGGUUCAGAUGUUUGAAGACAUGAGGAUCACCCAUGUAGAAGGAGCAUUCA”, the “apparent Kd” value under setting [3] amounted to 33.5 nM and the “apparent Kd” value under setting [4] amounted to 76.3 nM.

In the case of “CUCGUGUCAGGAUAUCGAUGGCACCUCCGGGCGCCCGAACGCGAGAAGGGACAUGAGGAUCACCCAUGUAAAAC”, the “apparent Kd” value was found to be 66.8 nM under setting [3] and 113 nM under setting [4].

Take “GCCACAAGGGCAGGAUAUGAACUUAAUGGCAGUUUAGAAGGGUCACUCGUGGGUUAAAAUCACAUGAGGAUCACCCAUGUAUAG”: the “apparent Kd” value was 664 nM under setting [1] and 84.7 nM under setting [2].

For the sequence “GGAAAUCAUGUAGGAUAUGCAUGGCGAAGCUACGCAGAAGGACAUGAGGAUCACCCAUGUGCUAGCUACCGAGUUCGGUGGCAA”, the “apparent Kd” value is 90.8 nM under setting [3] and 211 nM under setting [4].

In the case of “GGGUUUGGAGGAUAUACAUGAGGAUCACCCAUGUAGGGUUUGGGUAUUCCCGGGCCCUGUAGAAGGCCGGGCCC”, the “apparent Kd” value under setting [3] came to 16.6 nM and the “apparent Kd” value under setting [4] was 20.4 nM.

As for “AAUUAACUCACAGGAUAUAGCAGAGGUCGAGUAAACUUACAGGCGACGAGGCUAGAAGGGUGACCACAUGAGGAUCACCCAUGU”, the “apparent Kd” value stood at 733 nM under setting [1] and 131 nM under setting [2].

As for “CUGUAGAUAUCAGGAUAUCUAUUUCCUACAUGAGGAUCACCCAUGUAGAUGAUCACCCAUGUAAAGGAGAAGGGAUAUCUAUAG”, the “apparent Kd” value under setting [1] turned out to be 342 nM and the “apparent Kd” value under setting [2] came to 180 nM.

On to “GGAAAACAUGAGGAUCACCCAUGUGAGGAUAUCGAUGUCCAAGAAAAAGUGCGGGACUCGAGAAGGCACUUGGA”, for which the “apparent Kd” value is 58.9 nM under setting [3] and 36.8 nM under setting [4].

“AAAAAACAUGAGGAUCACCCAUGUAAAAAAAUCGCAGGAUAUAGGGUCGCGAAAGCGACCCUAGAAGGGCGAUCCU”: the “apparent Kd” value under setting [1] stood at 260 nM and the “apparent Kd” value under setting [2] came out at 87.7 nM.

Consider “GACUUCUCUGAGGAUAUUGCAUCAUACGAUUUAUAAGAAGGCAGAACAUGAGGAUCACCCAUGUGGGUUUCUAG”, for which the “apparent Kd” value was found to be 59 nM under setting [3] and 108 nM under setting [4].

Turning to “AAAAAGGGAGGAUAUACAUGAGUAGAUCGUGUAAAAAAAAUACAUGAGGAUCACCCAUGUAGAAGGCCCAAAAA”, the “apparent Kd” value is, setting by setting: under setting [3], 231 nM; under setting [4], 88.2 nM.

Turning to “AUCAGCUCGUCAGGAUAUACGUCACUCCGUCAGCAGUGUGGUAAGAUCACAUGAGGAUCACCCAUGUAGAAGGGACGAGCUGAU”, the “apparent Kd” value reads like this: under setting [3], 29.5 nM; under setting [4], 253 nM.

In the case of “GAACACGGAGGAUAUACAUGAGGAUCACCCAUGUUGAUCCUCAUUAAAAUUGAUAACUGUAGAAGGCCGUGAUA”, the “apparent Kd” value under setting [3] came out at 44.8 nM and the “apparent Kd” value under setting [4] was found to be 22.2 nM.

Take “AGAUUUGUACAUGAGGAUCACCCAUGUUAAUAGGUGGUUGUCAGAAGGCAUUAUUAGAGUUUUAAUGAGGAUAUGAAUUUACAA”: under setting [2], the “apparent Kd” value is 541 nM.

On to “CUUGUGUUAGGAUAUGCGCCCUGAAGUAGAAGGGCCAGAGAGCAGAAGGAACAUGAGGAUCACCCAUGUGUGAC”, for which the “apparent Kd” value was found to be 59.7 nM under setting [3] and 56.5 nM under setting [4].

Regarding “GCAUCGCAUGUCAGGAUAUGCUGUACCUUGGUACAGCAGAAGGGACAUGAGGAUCACCCAUGUGCCUAUGAUGC”, the “apparent Kd” value reads like this: under setting [3], 39.7 nM; under setting [4], 353 nM.

As for “CCUAGACAUGAGGAUCACCCAUGUGAGGAUAUGAUGCGAUCGUCGAAAGACGAUAGCAUCAGAAGGCACAUAUG”, the “apparent Kd” value by setting is: under setting [3], 34.4 nM; under setting [4], 109 nM.

For “AAGGAUCGAGGAUAUACAUAGAUACAGAUACAUGUAUACGUACAUGAGGAUCACCCAUGUAGAAGGCGAUCAUA”, the “apparent Kd” value under setting [3] is 37.1 nM and the “apparent Kd” value under setting [4] was determined as 214 nM.

With “UUGGGUUUGCGAGGAUAUCGUAUGUGAUUUGAACGAGAAGGCGCUAUUUAAAUUAUUUUAACAUAACAUGAGGAUCACCCAUGU”, the “apparent Kd” value under setting [1] was 17.4 nM and the “apparent Kd” value under setting [2] stood at 16 nM.

Consider “AUCAGCUCGUCAGGAUAUACGUCACUGCGUCAGCAGUGUGGUAAGAUCACAUGAGGAUCACCCAUGUAGAAGGGACUAGCUGAU”, for which the “apparent Kd” value under setting [3] is 14.8 nM and the “apparent Kd” value under setting [4] worked out at 294 nM.

Regarding “AAGUUUUUACAAGGAUAUCAAUUUUUUCUAAAUUCAACAUGAGGAUCACCCAUGUAACAAUGGAGUGAGAAGGUGUUUUGGCAA”, the “apparent Kd” value by setting is: under setting [1], 176 nM; under setting [2], 205 nM.

Turning to “GCCAUCGCAUGAGGAUAUGCUCCCGUUUCGGGAGCAGAAGGCAUGUCAUAUGACAUGAGGAUCACCCAUGUAGCUAAGAUGGCA”, the “apparent Kd” value is, setting by setting: under setting [1], 576 nM; under setting [2], 17.5 nM.

Regarding “UUUUUACAUGAGGAUCACCCAUGUGAGGAUAUGGUUUCGCUGGCCGUAGCCAGUGGAACCAGAAGGCGCGUGAU”, the “apparent Kd” value reads like this: under setting [3], 95 nM; under setting [4], 136 nM.

For “CUUUUGUGAGGAUAUCAGUAGUAAAAAAAUAAAAUUACUACUGAGAAGGCACAUGAGGAUCACCCAUGUCUUUC”, the “apparent Kd” value is, setting by setting: under setting [3], 122 nM; under setting [4], 76.8 nM.

As to “AGCGUACAAGCUAACAUGAGGAUCACCCAUGUGGACUCAUGCGAGGAUAUCGGGAAGGAGGAUUCCGAGAAGGUGCGGUGAGCC”, the “apparent Kd” value reads like this: under setting [1], 148 nM; under setting [2], 38.1 nM.

As to “UGGGCUACCACAGGAUAUGCUACAUGAGGAUCACCCAUGUAAAGAAAAUCGGCAGAAGGGUGGUUAGUGCAGCAUGAAGGAGCC”, the “apparent Kd” value was determined as 28.9 nM under setting [1] and 10.8 nM under setting [2].

On to “GCAGAGCUAGGAUAUGCUGGGCUGCAGUAAAAUGGUCACUCACAUGAGGAUCACCCAUGUAGAAGGAGCAGUGU”, for which the “apparent Kd” value by setting is: under setting [3], 26.5 nM; under setting [4], 40 nM.

For the sequence “AUCUUGUCAGGAUAUCGUACAAUAUGGAAAACAUAGAGGUACGAGAAGGGACAUGAGGAUCACCCAUGUAAAAC”, the “apparent Kd” value by setting is: under setting [3], 40.2 nM; under setting [4], 84.5 nM.

For the sequence “GGGUACAUCGGAGGAUAUCAUGUAAAUACAUGAGGAUCACCCAUGUCGAUGGAGAGAUCGGAGAUUGAGAAGGCCGAUGUACCG”, the “apparent Kd” value under setting [1] was 97.4 nM and the “apparent Kd” value under setting [2] was 41 nM.

For “GCCAUCGCAUGAGGAUAUGCUCCGGUUUCCGGAGCAGAAGGUAUGUCAUAAGACAUGAGGAUCACCCAUGUAGUUAAGAUGGCA”, the “apparent Kd” value is, setting by setting: under setting [1], 252 nM; under setting [2], 30 nM.

On to “CGAUUACGAGGAUAUUAUGGCCUCGACAUGAGGAUCACCCAUGUACAAACAUGAAUACCUUGAGAAGGCGUAGAGC”, for which the “apparent Kd” value came out at 67.7 nM under setting [3] and 67.3 nM under setting [4].

Consider “CCGCGGCGUGCAGGAUAUGUUACGAUACCUCGGACAGAAGGGCACAUGAGGAUCACCCAUGUAAUAUAUAUGGAACAUAUAUAG”, for which the “apparent Kd” value by setting is: under setting [3], 33.8 nM; under setting [4], 53.3 nM.

Consider “CUUCGUAUAGAGGAUAUAGGAUACUUCGGUGUCCUAGAAGGCUGUACAUGAGGAUCACCCAUGUACUUCAGAUC”, for which the “apparent Kd” value under setting [3] came out at 12.1 nM and the “apparent Kd” value under setting [4] turned out to be 14.3 nM.

Consider “ACUGAUCAUGAGGAUAUGCGCCAGAACGCCGGCGUAGAAGGCGUGACAUGAGGAUCACCCAUGUCAGUUCGCGA”, for which the “apparent Kd” value under setting [3] turned out to be 59.2 nM and the “apparent Kd” value under setting [4] is 60.3 nM.

For the sequence “AUAAAACAUGAGGAUCACCCAUGUCAACAAAGUCGAGGAUAUGGGCAAAGAAAAUAAGAACCAGAAGGCGAAUAAU”, the “apparent Kd” value by setting is: under setting [1], 260 nM; under setting [2], 45 nM.

For “AAGAAGGACGCAGGAUAUCCAGGACCUCCCGCAGGAGAAGGGCGAGACAUGAGGAUCACCCAGACAUGAGGAUCACCCAUGUAG”, the “apparent Kd” value stood at 37.4 nM under setting [3] and 37.1 nM under setting [4].

Values taken from the EternaBench riboswitch data.
